The source made the active and inactive calls. No cut-off for these calls is given here.
Columns and labels:
[1] = system: HeLa; assay: Antiproliferative activity against human HeLa cells harboring p53 mutant at 10 uM after 5 days by MTS assay; type: functional, cell-based
Procedure, shortened: (§1)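 Cells (wild-type or mutant p53) grown in recommended medium with 10% FBS at 37 °C under 5% CO2. Compounds were kept as 1 mmol/L DMSO stocks. Cells were seeded in 96-well plates and treated with serial concentrations (highest 10 µM) for 5 days, then read by MTS. Viability is % of untreated controls, mean SD, n = 4.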

[2] = system: RKO; assay: Antiproliferative activity against human RKO cells expressing wild type p53 after 5 days by MTS assay; type: functional, cell-based; procedure, shortened: as §1
[3] = system: HCT-116; assay: Antiproliferative activity against human HCT116 cells expressing wild type p53 after 5 days by MTS assay; type: functional, cell-based; procedure, shortened: as §1
[4] = system: SJSA-1; assay: Antiproliferative activity against human SJSA1 cells expressing wild type p53 after 5 days by MTS assay; type: functional, cell-based; procedure, shortened: as §1
[5] = species on record: Homo sapiens; assay: Antiproliferative activity against human MDA-MB-435S cells harboring p53 mutant at 10 uM after 5 days by MTS assay; type: functional, cell-based; procedure, shortened: as §1
[6] = system: SW480; assay: Antiproliferative activity against human SW480 cells harboring p53 mutant at 10 uM after 5 days by MTS assay; type: functional, cell-based; procedure, shortened: as §1
[7] = system: HCT-116; assay: Cellular uptake in human HCT116 cells expressing wild type p53 at 5 uM after 1 hr by fluorometric analysis in presence of nutlin-glycine; conditions: hct-116, 1 h
[8] = system: SJSA-1; assay: Cellular uptake in human SJSA1 cells expressing wild type p53 at 5 uM after 1 hr by fluorometric analysis in presence of nutlin-glycine; type: ADME, cell-based; conditions: sjsa-1, 1 h
[9] = system: HCT-116; assay: Cellular uptake in human HCT116 cells expressing wild type p53 at 1 to 5 uM after 1 hr by fluorometric analysis; type: ADME, cell-based; conditions: hct-116, 1 h
Procedure, shortened: (§2)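 SJSA-1 or HCT116 cells were plated at 400,000/well and attached for 24 h. Fluorescein conjugate or free FAM was added at final 1 and 5 µM for 1 h at 37 °C, with DMSO and medium-only controls. Cells were washed three times in warm PBS, scraped and counted. About 10,000 cells/well were read by fluorescence at 485/520 nm; 3 runs per sample.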

[10] = system: SJSA-1; assay: Cellular uptake in human SJSA1 cells expressing wild type p53 at 1 to 5 uM after 1 hr by fluorometric analysis; type: ADME, cell-based; conditions: sjsa-1, 1 h; procedure, shortened: as §2

| SMILES | Activity [1] | Activity [2] | Activity [3] | Activity [4] | Activity [5] | Activity [6] | Drug uptake [7] | Drug uptake [8] | Drug uptake [9] | Drug uptake [10] |
| --- | --- | --- | --- | --- | --- | --- | --- | --- | --- | --- |
| COc1ccc(C2=N[C@@H](c3ccc(Cl)cc3)[C@@H](c3ccc(Cl)cc3)N2C(=O)N2CCNC(=O)C2)c(OC(C)C)c1 (relative stereo) | inactive | Dose-dependent effect | Dose-dependent effect | Dose-dependent effect | inactive | inactive |  |  |  |  |
| CCOc1cc(OC)ccc1C1=N[C@@H](c2ccc(Br)cc2)[C@@H](c2ccc(Br)cc2)N1C(=O)N1CCN(CCOC(=O)CN)CC1 (relative stereo) | inactive | Dose-dependent effect | Dose-dependent effect | Dose-dependent effect | inactive | inactive |  |  |  |  |
| CCOc1cc(OC)ccc1C1=N[C@@H](c2ccc(Br)cc2)[C@@H](c2ccc(Br)cc2)N1C(=O)N1CCN(CCOC(=O)CNC(=O)c2ccc(C(=O)O)c(-c3c4ccc(=O)cc-4oc4cc(O)ccc34)c2)CC1 (relative stereo) |  |  |  |  |  |  | Not Active | Not Active | Active | Active |

Source: ChEMBL document CHEMBL2346594, “Synthesis and evaluation of an imidazole derivative-fluorescein conjugate” (Bioorg Med Chem, 2013)
